Laboratory results from BindingDB's records for doi:10.1021/jm00109a027 (University of Minnesota, 1991).
pKi: −log10 of the molar value.

How the values were obtained:
[1] = target: Mu-type opioid receptor (Cavia porcellus, UniProt P97266); assay: Compound was evaluated for the binding affinity to Opioid receptor mu using [3H]DAMGO as radioligand in guinea pig brain membrane
[2] = target: Kappa-type opioid receptor (Cavia porcellus, UniProt P41144); assay: Compound was evaluated for the binding affinity to opioid receptor kappa using [3H]-EK as radioligand in guinea pig brain membrane
Method in brief: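 Radioligand displacement in guinea pig brain membranes, modified from an earlier published method. [3H]EK was used with 1 μM DAMGO present to block μ sites.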

[3] = Compound was evaluated for the binding affinity to opioid receptor delta

Chain of Mu-type opioid receptor (P97266 whole entry): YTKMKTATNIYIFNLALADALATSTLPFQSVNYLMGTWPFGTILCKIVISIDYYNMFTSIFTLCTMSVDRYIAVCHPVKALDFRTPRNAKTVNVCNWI
Chain of Kappa-type opioid receptor (P41144 whole entry): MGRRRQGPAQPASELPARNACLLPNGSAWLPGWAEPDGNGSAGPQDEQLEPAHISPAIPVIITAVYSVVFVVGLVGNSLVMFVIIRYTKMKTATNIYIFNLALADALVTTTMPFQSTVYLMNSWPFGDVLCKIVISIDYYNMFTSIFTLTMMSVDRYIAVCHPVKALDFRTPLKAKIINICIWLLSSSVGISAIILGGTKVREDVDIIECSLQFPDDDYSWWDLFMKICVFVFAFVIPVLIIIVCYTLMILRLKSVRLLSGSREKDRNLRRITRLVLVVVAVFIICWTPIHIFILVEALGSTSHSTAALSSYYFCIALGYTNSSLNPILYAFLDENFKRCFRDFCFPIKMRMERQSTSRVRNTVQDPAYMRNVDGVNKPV

Structure (SMILES) | pKi [1] | pKi [2] | pKi [3]
Oc1ccc2c3c1O[C@H]1c4nc5ccccc5nc4C[C@@]4(O)[C@@H](C2)N(CC2CC2)CC[C@]314 | 8.14 | 6.72 | –
Cn1c2c(c3c1[C@@H]1Oc4c(O)ccc5c4[C@@]14CCN(CC1CC1)[C@H](C5)[C@]4(O)C3)CCCC2 | 7.77 | 6.69 | –
Oc1ccc2c3c1O[C@H]1C(c4c[nH]c5ccccc45)=CC[C@@]4(O)C(C2)N(CC2CC2)CC[C@]314 [4-cyclopropylmethyl-14-(1H-3-indolyl)-(1S,13S,17S)-12-oxa-4-azapentacyclo[9.6.1.01,13.05,17.07,18]octadeca-7(18),8,10,14-tetraene-10,17-diol] | – | – | 9.00
Oc1ccc2c3c1O[C@H]1c4oc5ccccc5c4C[C@@]4(O)[C@@H](C2)N(CC2CC2)CC[C@]314 [CAS_111555-58-9] | 7.73 | 6.81 | –
Oc1ccc2c3c1O[C@H]1C(c4ccccc4)=CC[C@@]4(O)[C@@H](C2)N(CC2CC2)CC[C@]314 | 11.30 | 11.00 | –
